Bioassay records as filed in PubChem BioAssay.
TAAR1 ag – human TAAR1 agonists, primary screen, Fluo-8 calcium fluorescence, CHO RD-HGA16 cells. Trace amine-associated receptor 1 (Homo sapiens), Q96RJ0. vehicle wells 0%, saturating PEA agonist 100%. activation, % at 3 µM. 360,000 tested, 0.99% active. AID 624467, 2012;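 active means activation above the mean activation of all test compounds in the run plus 3 SD, cut at about 38% in these data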
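Assay system: CHO-derived RD-HGA16 cells with stable Gα16 and human TAAR1; timing: 17-24 h seeding, 75 min 37 °C dye, 30 min RT; read-out: % activation from peak over basal fluorescence ratio, DMSO-to-PEA scaled; measured by: kinetic Fluo-8 calcium fluorescence; benchmarks: low control DMSO, high control PEA (EC100); doses: 3 µM single concentration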
CHO parental Ca – ATP-evoked calcium signal inhibitors, parental CHO, primary screen, counter-screen for OX1R antagonist project, cell-based, fluorescence, Fluo-8 calcium dye; parental CHO-K1, ATP-induced calcium, Fluo-8 fluorescence; inhibition, % at 5.6 µM; 330,000 tested, 0.63% active; AID 463079, 2010;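 active means inhibition above that plate's mean sample inhibition plus 3 SD, cut at about 26% in these data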;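 further: 0% = ATP-challenged DMSO wells and 100% = DMSO wells without ATP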
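Test system: untransfected parental CHO cell line. Compound: one dose, 5.6 µM nominal. Detection: intracellular calcium via Fluo-8 no-wash fluorescent dye. Measure: % inhibition. Benchmarks: ATP-challenged DMSO wells low, unchallenged DMSO wells high.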
TAAR1 antag – human TAAR1 antagonists, primary screen, Fluo-8 calcium fluorescence, CHO RD-HGA16 cells. antagonist. inhibition, % at 3 µM. 360,000 tested, 1.5% active;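 active means inhibition above a per-plate cutoff, the mean inhibition of test compounds on that plate plus 3 SD, cut at about 49% in these data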;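 further: 0% = DMSO plus EC80 beta-PEA response and 100% = DMSO alone without agonist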
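Test system: RD-HGA16 CHO cells with stable hTAAR1 and Gα16 / Probe or stimulus: EC80 β-phenethylamine stimulus / Times: seeding 17-24 h prior, 75-min 37 °C, 30-min RT dye loading / Detection: Fluo-8 calcium-sensitive fluorescence / Read-out basis: % inhibition scaled between DMSO and EC80 PEA controls / Repeats: singlicate, one well per test compound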
OX1R antag-1 – antagonists of human orexin 1 receptor (OX1R). Orexin/Hypocretin receptor type 1 (Homo sapiens), O43613. OX1R-expressing cells, FRET antagonist read-out. inhibition, % at 6.6 µM. 330,000 tested, 1.8% active. AID 485270, 2010; in the data active means inhibition mostly above about 38%, no sharp cut-off; inactive means mostly below about 40%;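 further: 0% = agonist challenge alone and 100% = reference antagonist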
Target sequence (O43613 whole entry, looked up): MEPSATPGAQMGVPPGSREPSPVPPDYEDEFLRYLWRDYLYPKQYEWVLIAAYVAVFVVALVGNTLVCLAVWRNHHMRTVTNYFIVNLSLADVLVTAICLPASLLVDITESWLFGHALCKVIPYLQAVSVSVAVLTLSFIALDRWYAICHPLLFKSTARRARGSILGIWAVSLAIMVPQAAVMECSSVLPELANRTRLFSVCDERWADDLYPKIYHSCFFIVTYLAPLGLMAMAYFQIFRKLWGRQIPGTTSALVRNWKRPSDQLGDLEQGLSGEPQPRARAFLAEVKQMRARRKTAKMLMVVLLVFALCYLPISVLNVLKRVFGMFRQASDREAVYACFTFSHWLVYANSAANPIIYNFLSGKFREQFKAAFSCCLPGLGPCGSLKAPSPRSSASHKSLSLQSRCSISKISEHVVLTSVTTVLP
GPR7 antag – GPR7 receptor antagonists, primary screen, cell-based, fluorescence, single concentration; 290,000 tested, 1.1% active; AID 1861, 2009; inhibition, % at 4.4 µM; GPR7-expressing cells, fluorescence antagonist assay; in the data active means inhibition above about 16%, passing the limit was not always enough;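 further: cells stimulated with the agonist NPW; 0% = agonist with vehicle and 100% = vehicle without agonist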
Target sequence (P48145 whole entry, looked up): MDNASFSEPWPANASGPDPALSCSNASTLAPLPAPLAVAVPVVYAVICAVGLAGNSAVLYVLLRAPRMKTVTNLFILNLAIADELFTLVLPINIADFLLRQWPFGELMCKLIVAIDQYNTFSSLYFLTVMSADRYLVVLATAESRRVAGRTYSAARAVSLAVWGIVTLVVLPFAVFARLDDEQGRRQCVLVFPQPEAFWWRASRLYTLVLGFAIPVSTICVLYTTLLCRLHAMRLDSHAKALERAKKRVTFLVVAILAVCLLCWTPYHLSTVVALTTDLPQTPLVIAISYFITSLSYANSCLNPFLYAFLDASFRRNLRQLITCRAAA
OX1R antag-2 – OX1R (HCRTR1) antagonists, primary screen, fluorescence, CHO/OX1R cells, Fluo-8 calcium, orexin A. Orexin/Hypocretin receptor type 1 (Homo sapiens), O43613. Fluo-8 calcium fluorescence. inhibition, % at 5 µM. 330,000 tested, 0.43% active. AID 434989, 2010;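 active means inhibition above its plate's threshold, mean inhibition of all tested compounds on the plate plus 3 SD, cut at about 37% in these data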;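 further: 0% = orexin A challenge wells and 100% = SB-334867-A antagonist wells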
* = called active by the depositor; · = no result shown. Shown are actives, neighbours in structure and some others; about 4.6% of the full set was active somewhere.

SMILES | TAAR1 ag | CHO parental Ca | TAAR1 antag | OX1R antag-1 | GPR7 antag | OX1R antag-2
Cn1c(=O)c2c(nc(N3CCCCCC3)n2CC(O)COc2ccccc2)n(C)c1=O (centres undefined) | 6.5 | -6.7 | 12.8 | 23.2 | -6.4 | -12.8
N#Cc1c(NC(=O)CCn2cnc3ccccc3c2=O)oc(-c2ccccc2)c1-c1ccccc1 | 3.9 | -22.5 | -2.6 | 25.1 | 17.9* | -34.3
C=CCn1c(C)cc(C(=O)CSc2nc3ccccc3c(=O)[nH]2)c1C | 16.6 | 55.3* | 67.1* | 61.1* | -6.1 | 55.1*
CC(=O)Nc1cccc(C(=O)OCc2ccc([N+](=O)[O-])cc2)c1 | 1.3 | -4.6 | -11.3 | 18.3 | -8.1 | -8.1
Cc1[nH]c2ccccc2c1C(=O)CN1C(=O)NC2(CC(C)CC(C)(C)C2)C1=O (centres undefined) | 17.0 | -7.1 | 53.4* | 19.5 | 18.6* | -2.5
CCOc1ccccc1N1CCN(c2nc(N)c(C#N)c(CC#N)c2C#N)CC1 | 19.1 | 6.6 | 50.0* | 12.4 | -12.7 | 5.3
O=C(NNC(=O)C12CC3CC(CC(C3)C1)C2)c1csc(N2CCOCC2)n1 | 0.9 | -3.5 | 4.0 | 21.5 | · | -13.5
Cc1cc(NC(=O)CSCC(=O)OCC(=O)c2ccc(Br)cc2)no1 | 8.0 | · | -17.0 | · | · | ·
Cc1ccc(-n2nnnc2SCC(=O)N2CC(=O)Nc3ccccc32)cc1 | 11.2 | -13.1 | 11.2 | 16.7 | -1.5 | -19.1
COCOCCn1cc(CN2CCS(=O)(=O)N(Cc3ccc(-c4ccc(Cl)nc4)cc3)C(CC(C)C)C2=O)nn1 (centres undefined) | 12.3 | · | 48.8* | · | · | ·
COc1cccc(NC(=O)C(C)OC(=O)CCCNC(=O)c2ccc(Cl)cc2)c1 (centres undefined) | 4.8 | 1.3 | -19.1 | 7.5 | 12.7 | -6.8
O=C(c1cc(-c2ccc(Br)cc2)nc2ccccc12)N1CCN(c2ccccc2O)CC1 | 4.0 | -19.9 | 54.7* | 0.7 | · | -28.5
COc1ccccc1N(CC(=O)NCCSCc1ccco1)S(=O)(=O)c1ccccc1 | 7.7 | -33.5 | 38.7 | 50.9* | -3.4 | 23.3
Cn1c(=O)c(C(=O)NCCO)c(O)c2ccccc21 | 10.2 | 0.6 | 7.1 | 17.2 | -12.4 | -10.3
CCOC(=O)C1CCN(C(c2cccnc2)c2c(NC(=O)c3ccco3)sc(C)c2C)CC1 (centres undefined) | 22.7 | -7.9 | 26.0 | 7.7 | 26.8* | -34.9
CC(=O)c1ccc(NC(=O)CN2CCN(S(=O)(=O)c3ccc4c(c3)OCCO4)CC2)cc1 | -0.5 | · | -0.2 | · | · | ·
Cn1c(=O)c2c(-c3ccccc3)n(-c3ccccc3O)cc2n(C)c1=O | 9.4 | -4.2 | 6.3 | 9.4 | -9.7 | -17.9
COc1ccc(C2=Nn3c(nnc3-c3ccccc3F)SC2)cc1OCC1CC1 | 3.6 | -20.6 | 52.4* | 23.3 | · | 0.4
CC(C)(C)S(=O)N1Cc2cc(C(=O)NCC(F)(F)F)nc(-c3cccc(-c4cccc(F)c4)c3)c2[C@@H]1CCO (some centres undefined) | 14.7 | · | 50.8* | · | · | ·
CC(=O)c1cccc(NC(=O)c2cccc3c(-c4cnn(C)c4)coc23)c1 | 14.4 | · | 55.3* | · | · | ·
CC(=O)c1cccc(NC(=O)c2ccc(-c3c(C)noc3C)c3ccoc23)c1 | 11.1 | · | 64.2* | · | · | ·
CCOc1ccc(NC(=O)CCC(=O)NNC(=O)Nc2cccc(Cl)c2)cc1 | 42.6* | -14.8 | 5.9 | 5.4 | -7.2 | -9.1
COCCn1c(C)cc(C(=O)CN2C(=O)NC3(CCCCCC3)C2=O)c1C | 10.1 | -1.7 | 6.3 | 29.6* | · | -11.0
CCOC(=O)C1=C(COC(=O)CNC(=O)c2ccc(Cl)cc2Cl)NC(=O)NC1C (centres undefined) | 2.2 | -7.1 | -5.5 | 17.7 | · | -23.1
CCOC(=O)/C=c1\s/c(=C(\C#N)C(N)=O)n(-c2ccccc2)c1=O | 0.0 | -8.7 | 1.8 | 57.1* | 0.5 | -11.5
SMILES | TAAR1 ag | CHO parental Ca | TAAR1 antag | OX1R antag-1 | GPR7 antag | OX1R antag-2
COc1ccc(N(CC(=O)NCCC2=CCCCC2)S(=O)(=O)c2ccccc2)c(OC)c1 | -1.8 | -36.9 | 6.4 | 61.9* | 16.6 | -31.0
Cc1ccc(C(=O)NC(=S)NCc2ccccc2)cc1 | 2.3 | -12.8 | -7.2 | 11.2 | -18.6 | -25.3
COc1ccc(-c2nn3c(-c4ccc(F)cc4)nnc3s2)cc1 | -0.9 | -6.3 | -4.5 | 7.7 | 20.2 | -13.7
COc1ccc(-c2cc(C3CCN(c4ccc(C(C)=O)cc4[N+](=O)[O-])CC3)[nH]n2)cc1 | 20.5 | 50.0* | 38.9 | 36.1 | 6.0 | 25.4
Cc1cccc(OCCNc2ncccc2[N+](=O)[O-])c1 | -2.8 | · | -15.4 | · | · | ·
C=C(CN(C)C)C(=O)c1ccc2c(c1)OCO2 | 0.4 | · | -10.6 | · | · | ·
Cc1ccccc1OCCOc1cccc(/C=N/NC(=O)Cc2nnc(N)s2)c1 | 14.2 | 53.5* | 48.9* | 61.7 | 22.4 | 47.7*
O=C(N/N=C/c1ccccc1[N+](=O)[O-])c1ccc2nc[nH]c2c1 | 2.6 | 1.6 | 6.4 | 15.5 | -12.6 | -5.8
O=C(N=Nc1c(O)[nH]c2ccccc12)c1ccc(CN2CCOCC2)cc1 | 2.1 | -2.7 | 4.8 | 63.4* | -11.4 | 3.0
COc1ccccc1N(CC(=O)NCCSCc1ccccc1)S(=O)(=O)c1ccccc1 | 7.3 | · | 65.2* | · | · | ·
O=C(N/C(=C/c1ccc([N+](=O)[O-])cc1)C(=O)N1CCOCC1)c1ccco1 | 0.0 | -1.7 | -28.5 | 74.2* | 4.2 | -11.7
O=C(CN(Cc1ccc(F)cc1)C(=O)Cn1nnc2ccccc21)NCC1CCCO1 (centres undefined) | 0.8 | -1.6 | 2.9 | 7.9 | -9.2 | -1.6
Cc1cc(C)cc(NC(=O)Nc2ccc(-n3ccc(C(F)(F)F)n3)cc2)c1 | 4.1 | 40.2* | 31.6 | 53.6* | 9.4 | 54.2*
COc1ccc(NC(=O)Cc2csc(NC(=O)Nc3ccccc3OC)n2)cc1 | 30.2 | · | 49.5* | · | · | ·
Cc1ccc2c(c1)n([O-])c1c([n+]2=O)CCCC1 | 0.7 | -0.8 | -2.7 | 28.9 | -14.3 | -9.2
O=C(N/N=C/c1cccc([N+](=O)[O-])c1)c1cc[n+](CCO)cc1 | -0.2 | 0.6 | -8.3 | 69.0* | -5.5 | -3.8
CC(=O)n1c2ccccc2c2nc3ccccc3nc21 | · | -3.6 | · | 5.4 | -5.7 | -27.7
Cc1ccc(-c2cc(C(=O)N3CCN(c4ncccn4)CC3)c3ccccc3n2)cc1 | 16.5 | -33.2 | 50.5* | 13.1 | -12.2 | -34.6
CC(C)(C)OC(=O)CC[C@@H](C(=O)NCCCCCCCCCCC(=O)N1CCN(C(=O)OC(C)(C)C)CC1)n1cc(CCCCCNC(=O)OC(C)(C)C)nn1 | 7.7 | -20.7 | 42.3 | 26.4 | · | -30.6
Cc1ccc(N(NC(=O)C(O)(c2ccccc2)c2ccccc2)C(=O)CCl)cc1 | 4.1 | -5.0 | -23.0 | 4.2 | 10.8 | -7.9
